Experiments:
Adenosine receptor A2a = Adenosine receptor A2a (Rattus norvegicus, UniProt P30543); experiment: Displacement of [3H]CGS21680 from adenosine A2A receptor in rat brain striatal membrane after 60 mins; format: cell membranes
Adenosine receptor A3 = biological target: T1, Adenosine receptor A3 (Homo sapiens, UniProt P0DMS8); experiment: Displacement of [3H]PSB-11 from human recombinant adenosine A3 receptor expressed in CHO cells after 60 mins; format: cell-based
T1 sequence (P0DMS8 whole entry): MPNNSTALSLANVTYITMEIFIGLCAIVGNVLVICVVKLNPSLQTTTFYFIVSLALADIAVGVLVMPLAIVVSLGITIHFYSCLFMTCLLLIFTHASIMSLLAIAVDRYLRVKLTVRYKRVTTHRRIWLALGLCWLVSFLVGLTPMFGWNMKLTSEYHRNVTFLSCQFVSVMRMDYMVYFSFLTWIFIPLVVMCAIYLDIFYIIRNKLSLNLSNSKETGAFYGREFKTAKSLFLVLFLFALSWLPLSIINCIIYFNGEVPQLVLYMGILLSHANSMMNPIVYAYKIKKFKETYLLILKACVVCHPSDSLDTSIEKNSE
Procedure, shortened: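 Membranes from CHO cells expressing human A3 receptor (30–50 μg protein), pretreated 10–15 min with 0.12 IU/mL adenosine deaminase. [3H]PSB-11 1.0 nM, 60 min at rt, 2.5% DMSO final. Six to seven concentrations over 3 log units. At least 2–3 experiments in duplicate.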

Adenosine receptor A1 = biological target: T2, Adenosine receptor A1 (Rattus norvegicus, UniProt P25099); experiment: Displacement of [3H]CCPA from adenosine A1 receptor in rat brain cortical membrane after 90 mins
T2 sequence (P25099 whole entry): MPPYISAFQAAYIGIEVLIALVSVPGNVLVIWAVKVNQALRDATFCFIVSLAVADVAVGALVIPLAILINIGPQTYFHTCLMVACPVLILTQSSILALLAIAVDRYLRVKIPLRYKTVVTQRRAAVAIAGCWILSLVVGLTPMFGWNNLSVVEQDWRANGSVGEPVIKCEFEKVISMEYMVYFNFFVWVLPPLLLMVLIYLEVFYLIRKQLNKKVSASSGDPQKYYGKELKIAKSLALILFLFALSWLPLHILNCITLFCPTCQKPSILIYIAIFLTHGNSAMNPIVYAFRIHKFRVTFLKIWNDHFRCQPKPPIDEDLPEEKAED

[1] = Antiinflammatory activity in C57/Bl6 mouse CD4+ T cells assessed as inhibition of anti-CD3/anti-CD28 antibody-stimulated INFgamma production after 18 hrs by ELISA; format: functional, cell-based; conditions: C57/Bl6, T-cell
Procedure, shortened: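 Splenic CD4+ T cells from male C57/Bl6 mice (8–12 wk) were isolated by magnetic CD4 beads, resuspended in Panserin 413, and stimulated on plates coated with 0.4 μg/mL anti-CD3 and 2.5 μg/mL anti-CD28 for 18 h, with compound added together with the antibodies. IFN-γ in the supernatant was measured by ELISA, and EC50 was taken from dose-response curves.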

[2] = Prodrug stability in C57/Bl6 mouse CD4+ T cells expressing ecto-5'-nucleotidase assessed as compound remaining at 10 mM after 18 hrs by LC/MS analysis; format: ADME, cell-based; conditions: t-cell, 10000 µM
Procedure, shortened: (§1)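 Splenic CD4+ T cells (wild-type or ecto-5'-NT knockout C57/Bl6), about 4×10^5 cells in 200 μL, were stimulated with anti-CD3/anti-CD28 for 18 h with prodrug at initial 10, 5 or 2.5 mM. Prodrug and released nucleoside in the supernatant were quantified by LC-MS/MS (C18, water/methanol with 2 mM ammonium acetate, ESI negative MRM). Each is expressed as a percentage of the total.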

[3] = Prodrug stability in C57/Bl6 mouse CD4+ T cells expressing ecto-5'-nucleotidase assessed as compound remaining at 5 mM after 18 hrs by LC/MS analysis; format: ADME, cell-based; conditions: t-cell, 5000 µM; procedure, shortened: as §1
[4] = Prodrug stability in C57/Bl6 mouse CD4+ T cells expressing ecto-5'-nucleotidase assessed as compound remaining at 2.5 mM after 18 hrs by LC/MS analysis; format: ADME, cell-based; conditions: t-cell, 2500 µM; procedure, shortened: as §1
[5] = Prodrug stability in ecto-5'-nucleotidase knockout C57/Bl6 mouse CD4+ T cells assessed as compound remaining at 10 mM after 18 hrs by LC/MS analysis; format: ADME, cell-based; conditions: t-cell, 10000 µM; procedure, shortened: as §1
[6] = Prodrug stability in ecto-5'-nucleotidase knockout C57/Bl6 mouse CD4+ T cells assessed as compound remaining at 5 mM after 18 hrs by LC/MS analysis; format: ADME, cell-based; conditions: t-cell, 5000 µM; procedure, shortened: as §1
[7] = Prodrug stability in ecto-5'-nucleotidase knockout C57/Bl6 mouse CD4+ T cells assessed as compound remaining at 2.5 mM after 18 hrs by LC/MS analysis; format: ADME, cell-based; conditions: t-cell, 2500 µM; procedure, shortened: as §1
[8] = Prodrug stability in C57/Bl6 mouse CD4+ T cells expressing ecto-5'-nucleotidase assessed as formation of 2-(cyclohexylmethylthio)adenosine at 10 mM after 18 hrs by LC/MS analysis; format: ADME, cell-based; conditions: t-cell, 10000 µM, in the assay text read “2-(cyclohexylethylthio)adenosine” for “2-(cyclohexylmethylthio)adenosine”; procedure, shortened: as §1
[9] = Prodrug stability in C57/Bl6 mouse CD4+ T cells expressing ecto-5'-nucleotidase assessed as formation of 2-(cyclohexylmethylthio)adenosine at 2.5 mM after 18 hrs by LC/MS analysis; format: ADME, cell-based; conditions: t-cell, 2500 µM; procedure, shortened: as §1
[10] = Prodrug stability in ecto-5'-nucleotidase knockout C57/Bl6 mouse CD4+ T cells expressing ecto-5'-nucleotidase assessed as formation of 2-(cyclohexylmethylthio)adenosine at 10 mM after 18 hrs by LC/MS analysis; format: ADME, cell-based; conditions: t-cell, 10000 µM; procedure, shortened: as §1
[11] = Prodrug stability in ecto-5'-nucleotidase knockout C57/Bl6 mouse CD4+ T cells expressing ecto-5'-nucleotidase assessed as formation of 2-(cyclohexylmethylthio)adenosine at 5 mM after 18 hrs by LC/MS analysis; format: ADME, cell-based; conditions: t-cell, 5000 µM; procedure, shortened: as §1
[12] = Prodrug stability in ecto-5'-nucleotidase knockout C57/Bl6 mouse CD4+ T cells expressing ecto-5'-nucleotidase assessed as formation of 2-(cyclohexylmethylthio)adenosine at 2.5 mM after 18 hrs by LC/MS analysis; format: ADME, cell-based; conditions: t-cell, 2500 µM; procedure, shortened: as §1
[13] = Prodrug stability in C57/Bl6 mouse CD4+ T cells expressing ecto-5'-nucleotidase assessed as formation of 2-(cyclohexylethylthio)adenosine at 5 mM after 18 hrs by LC/MS analysis; conditions: t-cell, 5000 µM

Chain of Adenosine receptor A2a (P30543 whole entry): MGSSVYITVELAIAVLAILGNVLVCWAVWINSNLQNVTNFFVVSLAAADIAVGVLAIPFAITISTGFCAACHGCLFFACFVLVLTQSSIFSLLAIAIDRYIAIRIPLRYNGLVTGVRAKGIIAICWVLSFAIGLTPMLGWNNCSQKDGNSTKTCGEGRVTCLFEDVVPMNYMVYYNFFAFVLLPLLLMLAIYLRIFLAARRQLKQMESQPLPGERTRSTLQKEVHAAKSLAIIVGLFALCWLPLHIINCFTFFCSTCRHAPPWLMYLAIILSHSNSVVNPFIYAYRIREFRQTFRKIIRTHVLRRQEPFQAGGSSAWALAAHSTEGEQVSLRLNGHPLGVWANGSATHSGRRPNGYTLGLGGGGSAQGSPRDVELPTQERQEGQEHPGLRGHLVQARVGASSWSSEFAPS

Structure (SMILES) | Ki (Adenosine receptor A2a) | Ki (Adenosine receptor A3) | Ki (Adenosine receptor A1) | further results
Nc1nc(SCCC2COCCO2)nc2c1ncn2[C@@H]1O[C@H](CO)[C@@H](O)[C@H]1O (stereo partly specified) | 1.1 µM | 1.33 µM | 0.454 µM | 
C=CCSc1nc(N)c2ncn([C@@H]3O[C@H](CO)[C@@H](O)[C@H]3O)c2n1 | 1.52 µM | 6.64 µM | 0.532 µM | 
CCCCCCSc1nc(N)c2ncn([C@@H]3O[C@H](CO)[C@@H](O)[C@H]3O)c2n1 | 0.542 µM | 2.32 µM | 0.256 µM | 
C#CCSc1nc(N)c2ncn([C@@H]3O[C@H](CO)[C@@H](O)[C@H]3O)c2n1 | 2.9 µM | 6.99 µM | 0.555 µM | 
Nc1nc(SCCC2CCCCC2)nc2c1ncn2[C@@H]1O[C@H](COP(=O)(O)O)[C@@H](O)[C@H]1O |  |  |  | EC50 [1]: 5.7 µM; Stability [2]: 85%; Stability [3]: 87.2%; Stability [4]: 89.2%; Stability [5]: 94.7%; Stability [6]: 95.3%; Stability [7]: 97.3%; Activity [8]: 15%; Activity [9]: 10.8%; Activity [10]: 5.3%; Activity [11]: 4.7%; Activity [12]: 2.7%; Activity [13]: 12.8%
Nc1nc(SCCc2ccccc2)nc2c1ncn2[C@@H]1O[C@H](CO)[C@@H](O)[C@H]1O | 0.0185 µM | 1.81 µM |  | 
Nc1nc(SCc2ccccc2)nc2c1ncn2[C@@H]1O[C@H](CO)[C@@H](O)[C@H]1O | 0.606 µM | 0.12 µM | 0.927 µM | 
Nc1nc(SCCC2OCCO2)nc2c1ncn2[C@@H]1O[C@H](CO)[C@@H](O)[C@H]1O | 1.16 µM | 3.45 µM | 1.14 µM | 

Continued, in another order:

Ki (Adenosine receptor A2a) | Ki (Adenosine receptor A3) | Ki (Adenosine receptor A1) | Structure (SMILES) | further results
 | 3.64 µM | 0.4 µM | Nc1nc(SCCC2CCCCC2)nc2c1ncn2[C@@H]1O[C@H](CO)[C@@H](O)[C@H]1O | EC50 [1]: 0.05 µM
1.35 µM |  | 1.27 µM | CCCSc1nc(N)c2ncn([C@@H]3O[C@H](CO)[C@@H](O)[C@H]3O)c2n1 | 
0.793 µM | 10.4 µM | 0.994 µM | Nc1nc(SC2CCCC2)nc2c1ncn2[C@@H]1O[C@H](CO)[C@@H](O)[C@H]1O | 
2.48 µM | ≥ 10 µM | 0.139 µM | Nc1nc(SC2CCCCC2)nc2c1ncn2[C@@H]1O[C@H](CO)[C@@H](O)[C@H]1O | 
0.709 µM | 1.72 µM |  | Nc1nc(SCC2CCCCC2)nc2c1ncn2[C@@H]1O[C@H](CO)[C@@H](O)[C@H]1O | 
